Assay results: the array DNA melting data of Ke et al. (doi:10.1101/2024.01.08.574731)

How the values were obtained:
[1] = melting temperature; fluorescence melt of hairpins on a sequencing array, two-state fit, raised by 9.35 °C to match UV melts; settings: sodium 0.088 M
Outline: (§1)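 Folding enthalpy and melting temperature come from bootstrapped two-state fits to Cy3 fluorescence of library hairpins carrying annealed Cy3 and quencher oligos on a sequenced MiSeq flow cell. Imaging was done in 50 mM Na-HEPES pH 8.0, 25 mM NaCl, stepping by 2.5 °C up to 60 °C, and signals were normalised to pre-quench Cy3 and to control constructs. Results of four replicates were combined by inverse variance, and fitted temperatures were raised by 9.35 °C to match UV melts.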

[2] = folding enthalpy; higher = less favourable; fluorescence melt of hairpins on a sequencing array, two-state fit; settings: sodium 0.088 M
Outline: as §1

| Sequence | Tm [1] | folding enthalpy [2] |
| --- | --- | --- |
| GGTGTTGGAAACGACACC (((((.(....).))))) | 54.3 °C | -50.3 kcal/mol |
| GGTTAACCGAAAGGTACC (((..(((....)))))) | 38 °C | -17.4 kcal/mol |
| GGTTAACGAAAGTTTACC (((.(((....))).))) | 45.2 °C | -33.3 kcal/mol |
| GGTTAATCGAAAGATACC (((..(((....)))))) | 29.2 °C | -17.1 kcal/mol |
| GGTTACCGAAAGGTCACC (((.(((....))).))) | 49.1 °C | -27.7 kcal/mol |
| GGTTACGAAAGTAAAACC ((((((....)))..))) | 36.6 °C | -24.3 kcal/mol |
| GGTTACGAAAGTAACACC ((((((....)))..))) | 44.6 °C | -12.7 kcal/mol |
| GGTTACGAAAGTAGCACC ((((((....)))..))) | 31.7 °C | -14.5 kcal/mol |
| GGTTACGGAAACGTAATC (.(((((....))))).) | 45.5 °C | -30.5 kcal/mol |
| GGTTAGACGAAAGTCACC (((..(((....)))))) | 27 °C | -6.17 kcal/mol |
| GGTTAGGCGAAAGCCACC (((..(((....)))))) | 42.9 °C | -12.5 kcal/mol |
| GGTTAGGGAAACCTGACC (((.(((....))).))) | 48 °C | -33 kcal/mol |
| GGTTATACGAAAGTAACC (((..(((....)))))) | 38.1 °C | -14.7 kcal/mol |
| GGTTCACCGAAAGGTACC (((..(((....)))))) | 32.2 °C | -11.9 kcal/mol |
| GGTTCACGAAAGTGCACC (((.(((....))).))) | 50.5 °C | -29.7 kcal/mol |
| GGTTCACGAAAGTGTACC (((.(((....))).))) | 52.4 °C | -36.4 kcal/mol |
| GGTTCAGGAAACCGAACC (((((.(....).))))) | 47.8 °C | -26.5 kcal/mol |
| GGTTCAGGAAACTGGACC (((.(((....))).))) | 50.7 °C | -44.8 kcal/mol |
| GGTTCCCGAAAGGGCACC (((.(((....))).))) | 51.6 °C | -26.2 kcal/mol |
| GGTTCCGAAAGGAATACC ((((((....)))..))) | 41.5 °C | -14.1 kcal/mol |
| GGTTCCGAAAGGACTACC ((((((....)))..))) | 36.1 °C | -15.3 kcal/mol |
| GGTTCCGAAAGGAGGACC ((((((....)))..))) | 38.1 °C | -18.8 kcal/mol |
| GGTTCCGAAAGGAGTACC ((((((....)))..))) | 38.9 °C | -21 kcal/mol |

| Sequence | Tm [1] | folding enthalpy [2] |
| --- | --- | --- |
| GGTTCCGAAAGGATCACC ((((((....)))..))) | 33.1 °C | -14.7 kcal/mol |
| GGTTCGCGAAAGCGACC (((.(((....)))))) | 61.7 °C | -14.9 kcal/mol |
| GGTTCGGGAAACCGGACC (((.(((....))).))) | 58.3 °C | -39.5 kcal/mol |
| GGTTCGGGAAACCGGATC (.(.(((....))).).) | 38.2 °C | -18.3 kcal/mol |
| GGTTCTCCGAAAGGAACC (((..(((....)))))) | 42.9 °C | -20.8 kcal/mol |
| GGTTCTCGAAAGAGTACC (((.(((....))).))) | 46.7 °C | -26.1 kcal/mol |
| GGTTCTGGAAACAAAACC ((((.((....)).)))) | 28.5 °C | -16.3 kcal/mol |
| GGTTCTGGAAACAGAACC (((((((....))))))) | 60.8 °C | -46.5 kcal/mol |
| GGTTGAACGAAAGTTACC (((..(((....)))))) | 31.1 °C | -13.2 kcal/mol |
| GGTTGACGAAAGTCCACC (((.(((....))).))) | 50.5 °C | -32 kcal/mol |
| GGTTGAGGAAACTCAACC (((((((....))))))) | 60.7 °C | -40.1 kcal/mol |
| GGTTGAGGAAACTCGACC (((.(((....))).))) | 51.5 °C | -44.2 kcal/mol |
| GGTTGCCGAAAGGCACC (((.(((....)))))) | 59 °C | -14.5 kcal/mol |
| GGTTGCGAAAGCAGAACC ((((((....)))..))) | 47.5 °C | -19.8 kcal/mol |
| GGTTGCGAAAGCAGACC ((((((....))).))) | 51 °C | -27.2 kcal/mol |
| GGTTGCTCGAAAGAGACC (((..(((....)))))) | 29.6 °C | -13.4 kcal/mol |
| GGTTGGCGAAAGCCCACC (((.(((....))).))) | 51.4 °C | -25.8 kcal/mol |
| GGTTGGGAAACCAACC ((((((....)))))) | 60.4 °C | -42.9 kcal/mol |
| GGTTGGGCGAAAGCCACC (((..(((....)))))) | 39.8 °C | -12.7 kcal/mol |
| GGTTGGGGAAACCCAGTC (..((((....))))..) | 30.4 °C | -8.72 kcal/mol |
| GGTTGGGGAAACCTAACC ((((.((....)).)))) | 48 °C | -32.4 kcal/mol |
| GGTTGGGGAAACCTGACC (((..((....))..))) | 44.1 °C | -22.5 kcal/mol |
| GGTTGTCGAAAGACACC (((.(((....)))))) | 53.1 °C | -25.9 kcal/mol |

| Sequence | Tm [1] | folding enthalpy [2] |
| --- | --- | --- |
| GGTTGTGGAAACACGACC (((.(((....))).))) | 54.5 °C | -43.2 kcal/mol |
| GGTTGTGGAAACACGATC (.(.(((....))).).) | 34 °C | -21.9 kcal/mol |
| GGTTGTGGAAACATAACC ((((.((....)).)))) | 45.9 °C | -37 kcal/mol |
| GGTTGTGGAAACGCAACC (((((.(....).))))) | 54 °C | -40.7 kcal/mol |
| GGTTTACGAAAGTAACC (((.(((....)))))) | 44.2 °C | -20.6 kcal/mol |
| GGTTTAGAAATAAACC ((((((....)))))) | 45.3 °C | -29.2 kcal/mol |
| GGTTTAGGAAACTAAATC (.(((((....))))).) | 35.5 °C | -22.2 kcal/mol |
| GGTTTAGGAAACTAAGCC ((.((((....)))).)) | 39.8 °C | -27.6 kcal/mol |
| GGTTTCCGAAAGGAACC (((.(((....)))))) | 51.8 °C | -19.8 kcal/mol |
| GGTTTCCGAAAGGACACC (((.(((....))).))) | 49 °C | -39 kcal/mol |
| GGTTTCGAAAGAAAACC ((((((....))).))) | 46.4 °C | -25.7 kcal/mol |
| GGTTTCGAAAGAAGGACC ((((((....)))..))) | 29.1 °C | -15.5 kcal/mol |
| GGTTTCGGAAACGAAATC (.(((((....))))).) | 48 °C | -25.1 kcal/mol |
| GGTTTCGGAAACGAAGTC (..((((....))))..) | 26.4 °C | -10.3 kcal/mol |
| GGTTTGCCGAAAGGCACC (((..(((....)))))) | 30.7 °C | -8.06 kcal/mol |
| GGTTTGGGAAACCAAATC (.(((((....))))).) | 44.5 °C | -31.1 kcal/mol |
| GGTTTGGGAAACCAAGTC (..((((....))))..) | 28.1 °C | -15.4 kcal/mol |
| GGTTTGGGAAACCAGATC (.(.(((....))).).) | 30 °C | -10.3 kcal/mol |
| GGTTTGGGAAACCGAATC (.((.((....)).)).) | 35.3 °C | -20.2 kcal/mol |
| GGTTTGGGAAACTGAACC ((((..(....)..)))) | 35.1 °C | -29.2 kcal/mol |
| GGTTTTACGAAAGTAACC (((..(((....)))))) | 31.7 °C | -11.8 kcal/mol |
| GGTTTTGGAAACAAGACC (((.(((....))).))) | 42.8 °C | -31.6 kcal/mol |
| GTAAAACGAAAGTTGTAC (((.(((....))).))) | 35.3 °C | -20.4 kcal/mol |

| Sequence | Tm [1] | folding enthalpy [2] |
| --- | --- | --- |
| GTAAACACGAAAGTGTAC (((..(((....)))))) | 31.2 °C | -11.7 kcal/mol |
| GTAAACCGAAAGGTATAC (((.(((....))).))) | 40.5 °C | -25.1 kcal/mol |
| GTAAACCGAAAGGTGTAC (((.(((....))).))) | 46.2 °C | -23.3 kcal/mol |
| GTAAACGGAAACGCTTAC ((((.((....)).)))) | 37.1 °C | -29.5 kcal/mol |
| GTAAACGGAAACGTCTAC (((.(((....))).))) | 29 °C | -21.2 kcal/mol |
| GTAAACGGAAACGTTCAC ((.((((....)))).)) | 32.4 °C | -23.6 kcal/mol |
| GTAAAGCGAAAGCTTAC (((.(((....)))))) | 42.6 °C | -12.8 kcal/mol |
| GTAAAGGAAACTTTAC ((((((....)))))) | 40.6 °C | -32.6 kcal/mol |
| GTAAAGGGAAACCTTTAC (((((((....))))))) | 51.3 °C | -41 kcal/mol |
| GTAACAGAAATGTTAC ((((((....)))))) | 45.7 °C | -32.8 kcal/mol |
| GTAACAGGAAACTGTTAC (((((((....))))))) | 55.4 °C | -43.6 kcal/mol |
| GTAACCCGAAAGGGGTAC (((.(((....))).))) | 57.6 °C | -30.9 kcal/mol |
| GTAACCGAAAGGTAATAC ((((((....)))..))) | 23.8 °C | -11.9 kcal/mol |
| GTAACCGAAAGGTACTAC ((((((....)))..))) | 40.8 °C | -16.9 kcal/mol |
| GTAACCGAAAGGTATAC ((((((....))).))) | 35.2 °C | -14.9 kcal/mol |
| GTAACCGAAAGGTGTTAC ((((((....)))..))) | 35 °C | -12.6 kcal/mol |
| GTAACCGGAAACGATTAC ((((.((....)).)))) | 36.4 °C | -25.3 kcal/mol |
| GTAACGCGAAAGCGTAC (((.(((....)))))) | 49 °C | -10.6 kcal/mol |
| GTAACGGCGAAAGCCTAC (((..(((....)))))) | 20.7 °C | -9.07 kcal/mol |
| GTAACTCGAAAGAGCTAC (((.(((....))).))) | 41.9 °C | -29.2 kcal/mol |
| GTAACTGGAAACAGTCAC ((.((((....)))).)) | 34.8 °C | -17 kcal/mol |
| GTAAGAGGAAACCCTTAC (((((.(....).))))) | 31.4 °C | -19.6 kcal/mol |
